# Reference: ChEMBL document CHEMBL1149253, “Effects of indole fatty alcohols on the differentiation of neural stem cell derived neurospheres” (J Med Chem, 2004)
# The source made the active and inactive calls. The rule behind the calls is not given here.
# Columns and labels:
# [1] = Differentiation activity of neural stem cell derived neurosphere into neurons at 10 nM after 3 days relative to control; assay type: functional, Homo sapiens
# In short: (§1)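 Dissociated neurospheres proliferated for 3 days, then 50–100 spheres were plated on polyornithine coverslips to differentiate, with EGF reduced to 2 ng/mL. Compound (ethanol stock, 0.1% ethanol final; ethanol-only control) was added at plating, or daily at 10 nM in proliferation, differentiation or both phases. Spheres were fixed in 4% PFA and immunostained for MAP2/TUJ1 (neurons) and GFAP (astrocytes). Confocal counts were expressed as % of TO-PRO-3-stained cells; >10 spheres per condition, 3–4 independent experiments.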
# [2] = Hydroxyl radical scavenging activity after 2 hrs by ABTS competition assay; assay type: functional
# In short: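 In the ABTS competition assay, hydroxyl radicals oxidize ABTS to ABTS•+, read by absorbance at 405 nm. IC50 is the concentration giving 50% decrease in ABTS•+ formed. Values are means of triplicate determinations.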
# Homo sapiens [3] = species: Homo sapiens; test: Effect on neural stem cell derived neurospheres assessed as differentiation into astrocytes at 10 nM after 3 days; assay type: functional; in short: as §1
# Homo sapiens [4] = species: Homo sapiens; test: Mitotic effect on neuronal precursors in neural stem cell derived neurospheres assessed by BrdU incorporation; assay type: functional
# [5] = Decrease in Notch1 mRNA expression in neural stem cell derived neurospheres during differentiation phase at 10 nM by semi-quantitative RT-PCR; assay type: functional; design: scale not given: the % may be the effect or the level left; settings: Homo sapiens
# In short: (§2)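 Neurospheres were treated with or without compound at 10 nM during the differentiation phase. Total RNA was then isolated. cDNA was made from 3 μg RNA with M-MLV reverse transcriptase and random hexamers at 37 °C for 1 h. One-tenth of the cDNA was amplified by Taq PCR with gene-specific Notch primers, using GAPDH as internal control (94/55/72 °C, 30 s each). Products were resolved on a 1% agarose gel with ethidium bromide.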
# [6] = Decrease in Notch2 mRNA expression in neural stem cell derived neurospheres during differentiation phase at 10 nM by semi-quantitative RT-PCR; assay type: functional; design: scale not given: the % may be the effect or the level left; settings: Homo sapiens; in short: as §2
# [7] = Decrease in Notch3 mRNA expression in neural stem cell derived neurospheres during differentiation phase at 10 nM by semi-quantitative RT-PCR; assay type: functional; design: scale not given: the % may be the effect or the level left; settings: Homo sapiens; in short: as §2
# [8] = Decrease in Notch4 mRNA expression in neural stem cell derived neurospheres during differentiation phase at 10 nM by semi-quantitative RT-PCR; assay type: functional; design: scale not given: the % may be the effect or the level left; settings: Homo sapiens; in short: as §2
# [9] = Effect on neural stem cell derived neurospheres during proliferation phase assessed as increase in number of MAP2 positive cells at 10 nM after 3 days; assay type: functional, Homo sapiens; in short: as §1
# [10] = Effect on neural stem cell derived neurospheres during differentiation phase assessed as increase in number of MAP2 positive cells at 10 nM after 3 days; assay type: functional, Homo sapiens; in short: as §1
# [11] = Effect on neural stem cell derived neurospheres during proliferation and differentiation phase assessed as increase in number of MAP2 positive cells at 10 nM; assay type: functional, Homo sapiens; in short: as §1
Structure (SMILES),Activity [1] [%],IC50 [2] [µM],further results
COc1ccc2[nH]cc(CCCCCCCCCCCCCCO)c2c1,143,,
CC1=C(CCCCCCCCCCCCCCCO)C(C)(C)CCC1=O,,,Activity [2]: inactive
COc1ccc2c(CCCCCCCCCCO)c[nH]c2c1,110,,
COc1ccc2c(CCCCCCCCCCCCO)c[nH]c2c1,67,,
COc1ccc2[nH]cc(CCCCCCCCCCCCCCCCO)c2c1OC,118,17,
COc1ccc2[nH]cc(CCCCCCCCCCO)c2c1,109,,
COc1cccc2[nH]cc(CCCCCCCCCCCCCCCCO)c12,133,23,
OCCCCCCCCCCCCCCc1c[nH]c2ccccc12,118,,
COc1ccc2[nH]cc(CCNC(C)=O)c2c1 [MELATONIN],119,211,
COc1cc2[nH]cc(CCCCCCCCCCCCCCCCCCO)c2cc1OC,116,,
CCCCCCCCCCCCCCCc1c[nH]c2ccc(OC)cc12,,207,
OCCCCCCCCCCCCCCCCc1c[nH]c2ccccc12,144,,
COc1ccc2[nH]cc(CCCCCCCCCCCCO)c2c1,108,,
Cc1c(C)c2c(c(C)c1O)CCC(C)(C(=O)O)O2 (centres undefined) [TROLOX],,600,
OCCCCCCCCCCCCc1c[nH]c2ccccc12,124,,
OCCCCCCCCCCc1c[nH]c2ccccc12,115,,
COc1ccc2[nH]cc(CCCCCCCCCCCCCCCCCCO)c2c1,169,,Activity (Homo sapiens [3]): inactive; Activity (Homo sapiens [4]): inactive; Activity [5]: > 70%; Activity [6]: > 70%; Activity [7]: > 70%; Activity [8]: 19%; Activity [9]: <=90%; Activity [10]: <=90%; Activity [11]: <=90%
COc1ccc2c(CCCCCCCCCCCCCCCCO)c[nH]c2c1,135,34,
COc1cccc2[nH]cc(CCCCCCCCCCCCCCO)c12,118,,
OCCCCCCCCCCCCCCCCCCc1c[nH]c2ccccc12,113,,
COc1cccc2[nH]cc(CCCCCCCCCCCCCCCCCCO)c12,110,,
COc1cccc2[nH]cc(CCCCCCCCCCO)c12,95,,
COc1ccc2c(CCCCCCCCCCCCCCO)c[nH]c2c1,82,,
COc1ccc2[nH]cc(CCCCCCCCCCCCCCCCCCO)c2c1OC,106,,
COc1ccc2[nH]cc(CCCCCCCCCCCCCCCCO)c2c1,168,34,
COc1cc2[nH]cc(CCCCCCCCCCCCCCCCO)c2cc1OC,113,34,
COc1ccc2c(CCCCCCCCCCCCCCCCCCO)c[nH]c2c1,156,,
COc1cccc2[nH]cc(CCCCCCCCCCCCO)c12,98,,
COc1cccc2c(CCCCCCCCCCCCCCCCO)c[nH]c12,,26,
